Laboratory results as given in ChEMBL document CHEMBL4616681, “Discovery of 3-Pyridyl Isoindolin-1-one Derivatives as Potent, Selective, and Orally Active Aldosterone Synthase (CYP11B2) Inhibitors” (J Med Chem, 2020).
≈ marks a conversion by molar mass, not a printed value. Calls of active or inactive are those of the source.

Tests used:
[1] = Protein binding in rat plasma assessed as unbound fraction at 1 uM by micro-equilibrium dialysis based LC-MS/MS analysis; type: ADME, cell-free
Method in brief: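 Equilibrium dialysis of pooled rat or cynomolgus plasma against Soerensen buffer pH 7.4, 12–14 kDa cut-off membrane. Compounds tested in cassettes of 2–5 at 1 μM initial total concentration, with diazepam as control. Dialysis 5 hr at 37 °C under 5% CO₂. Unbound percentage by LC/MS-MS.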

Cynomolgus monkey [2] = assay: In vivo inhibition of CYP11B2 in cynomolgus monkey assessed as reduction in ACTH-induced 11-deoxycorticosterone at 0.01 to 10 mg/kg, po preincubated for 1 hr followed by ACTH challenge and measured after 60 mins by LC/MS-MS analysis; type: functional, organism-based; details: Macaca fascicularis
Method in brief: (§1)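 Cynomolgus monkeys preselected as Synacthen responders (at least 2-fold rise in aldosterone, cortisol and corticosterone). Two animals per group. Oral vehicle or compound at 0.01–10 mg/kg in hydroxyethylcellulose/polysorbate 80/paraben suspension (2 mL/kg) at T=0, then 14.5 µg/kg Synacthen i.m. at 1 hr. EDTA blood drawn from -5 min to 24 h. Plasma steroids measured by LC/MS-MS; data shown 60 min after challenge.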

[3] = Oral bioavailability in cynomolgus monkey; type: ADME, organism-based, Macaca fascicularis; details: in vivo
[4] = Free plasma concentration in cynomolgus monkey at 0.1 mg/kg; type: ADME, organism-based, Macaca fascicularis; details: in vivo
Method in brief: (§2)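 Cynomolgus monkeys, 2 per group, given single oral doses of 0.01, 0.1, 1 or 10 mg/kg as a suspension in hydroxyethylcellulose/polysorbate 80/parabens vehicle, 2 mL/kg. Synacthen 14.5 µg/kg given i.m. at 1 hr. Plasma compound levels by LC/MS-MS. Average free exposure calculated from AUC0-7hr and corrected for plasma protein binding.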

[5] = target: T1, Cytochrome P450 11B2, mitochondrial (Homo sapiens, UniProt P19099); assay: Inhibition of human CYP11B2 expressed in human renal leiomyoblastoma cells harboring FDXR/FDX using 1-deoxycorticosterone as substrate by HTRF assay; type: cell-based
T1 sequence (P19099 whole entry): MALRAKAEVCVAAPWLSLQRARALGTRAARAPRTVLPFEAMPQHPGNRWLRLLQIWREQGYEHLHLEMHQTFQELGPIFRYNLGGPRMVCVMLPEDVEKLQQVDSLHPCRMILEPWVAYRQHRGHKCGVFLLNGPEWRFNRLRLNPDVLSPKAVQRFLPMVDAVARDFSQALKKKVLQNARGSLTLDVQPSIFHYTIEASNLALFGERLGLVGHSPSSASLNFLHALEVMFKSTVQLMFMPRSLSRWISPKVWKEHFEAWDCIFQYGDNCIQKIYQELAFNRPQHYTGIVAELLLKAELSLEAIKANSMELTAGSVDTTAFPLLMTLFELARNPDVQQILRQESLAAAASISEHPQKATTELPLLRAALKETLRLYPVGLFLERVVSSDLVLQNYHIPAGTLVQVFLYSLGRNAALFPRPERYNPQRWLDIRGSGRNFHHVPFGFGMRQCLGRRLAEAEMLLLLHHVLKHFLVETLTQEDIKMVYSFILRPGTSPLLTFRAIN
Method in brief: (§3)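 Cells with endogenous FDXR/FDX and no detectable CYP11B activity, stably transfected (CMV promoter, neomycin selection, G-418 400 µg/mL) with CYP11B1 or CYP11B2 of the named species. Assayed in DMEM/F12 with 2.5% charcoal-treated FCS. Substrate 1 µM 11-deoxycorticosterone (B2) or 11-deoxycortisol (B1), 16 hr. Aldosterone or cortisol in supernatant measured by HTRF. IC50 from 4-parameter MMF fit; selectivity factor is the B1/B2 IC50 ratio.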

[6] = Intrinsic clearance in rat hepatocytes; type: ADME, cell-based, Hepatocyte; details: read-out: CLH
[7] = Inhibition of cynomolgus monkey CYP11B2 expressed in human G401 cells using 1-deoxycorticosterone as substrate by HTRF assay; type: cell-based, Macaca fascicularis; details: g-401; method in brief: as §3
[8] = target: T1, Cytochrome P450 11B2, mitochondrial; assay: Inhibition of CYP11B2 in H295R cell assessed as reduction in 18-hyroxycorticosterone by LC/MS-MS method
Cynomolgus monkey [9] = assay: In vivo inhibition of CYP11B2 in cynomolgus monkey assessed as reduction in ACTH-induced corticosterone at 0.01 to 10 mg/kg, po preincubated for 1 hr followed by ACTH challenge and measured after 60 mins by LC/MS-MS analysis; type: functional, organism-based; details: Macaca fascicularis; method in brief: as §1
[10] = Dose normalized AUC in cynomolgus monkey; type: ADME, Macaca fascicularis; details: in vivo
[11] = Solubility of the compound in phosphate buffer at pH 6.5 shaken for 2 hrs followed by overnight incubation; type: physicochemical
Method in brief: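 Lyophilisation solubility assay run in duplicate from 10 mM DMSO stock. DMSO evaporated and residue redissolved in 0.05 M phosphate, pH 6.5. Stirred 1 hr, shaken 2 hr, left overnight, then filtered. Filtrate and a 1/10 dilution analysed by HPLC-UV against a four-point calibration.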

Cynomolgus monkey [12] = assay: In vivo inhibition of CYP11B1 in cynomolgus monkey assessed as reduction in ACTH-induced cortisol at 0.01 to 1 mg/kg, po preincubated for 1 hr followed by ACTH challenge and measured after 60 mins by LC/MS-MS analysis; type: ADME, organism-based, Macaca fascicularis; method in brief: as §1
[13] = Free plasma concentration in cynomolgus monkey at 1 mg/kg; type: ADME, organism-based, Macaca fascicularis; details: in vivo; method in brief: as §2
[14] = Free plasma concentration in cynomolgus monkey at 10 mg/kg; type: ADME, organism-based, Macaca fascicularis; details: in vivo; method in brief: as §2
[15] = AUC (0 to infinity) in Wister-Han rat at 3 mg/kg, po administered as single dose by LC/MS-MS analysis; type: ADME, organism-based; parameters: dose 3 mg/kg, route oral, time infinity; details: Wistar-Han, in vivo
Method in brief: (§4)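 Male Wistar-Han rats, single dose. IV 1 mg/kg, compound at 0.5 mg/mL in NMP:saline 30/70 (v/v). Oral 3 mg/kg, 0.25 mg/mL in 2% Klucel with 0.1% Polysorbate 80. Three rats per time point. Heparinized blood taken at eight (iv) or seven (po) time points, plasma stored at -20 °C. Plasma levels by LC/MS-MS. Non-compartmental analysis.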

[16] = Intrinsic clearance in rat liver microsomes preincubated for 10 mins followed by NADPH regenerating system addition and measured up to 30 mins by LC/MS-MS analysis; type: ADME, Microsome
Method in brief: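 Liver microsomes at 0.5 mg protein/mL in 100 mM potassium phosphate, pH 7.4. Compound preincubated 10 min at 37 °C. Intrinsic clearance scaled using the well-stirred liver model.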

[17] = Dose normalized AUC in Wister-Han rat at 1 mg/kg, iv or 3 mg/kg, po administered as single dose by LC/MS-MS analysis; type: ADME, organism-based; details: in vivo; method in brief: as §4
[18] = Selectivity ratio of IC50 for human CYP11B1 expressed in human renal leiomyoblastoma cells harboring FDXR/FDX to IC50 for human CYP11B2 expressed in human renal leiomyoblastoma cells harboring FDXR/FDX; type: cell-based; method in brief: as §3
Cynomolgus monkey [19] = assay: In vivo inhibition of CYP11B2 in cynomolgus monkey assessed as reduction in ACTH-induced aldosterone at 0.01 to 10 mg/kg, po preincubated for 1 hr followed by ACTH challenge and measured after 60 mins by LC/MS-MS analysis; type: functional, organism-based; details: Macaca fascicularis; method in brief: as §1
[20] = Intrinsic clearance in cynomolgus monkey hepatocytes; type: ADME, cell-based, Macaca fascicularis, Hepatocyte; details: read-out: CLH
[21] = Selectivity ratio of IC50 for cynomolgus monkey CYP11B1 expressed in human G401 cells to IC50 for cynomolgus monkey CYP11B2 expressed in human G401 cells; type: cell-based; method in brief: as §3

For `CCS(=O)(=O)N1CC(Oc2cncc(N3C(=O)c4ccc(Cl)cc4C3(C)C)c2)C1`, the fraction unbound at 1 µM [1] was 0.052, the inhibition (Cynomolgus monkey [2]) was “inactive” and the bioavailability [3] was 19%. The “Cp(f)” value [4] was 0.825 ng/mL, the IC50 [5] was 4 nM and the CLint scaled [6] was 26.7 mL/min/kg. For the same compound, the IC50 [7] was 2 nM, the IC50 [8] was < 1 nM and the inhibition (Cynomolgus monkey [9]) was “inactive”. For the same compound, the AUC/dose [10] was 1085 kg·ng·h/mL/mg, the solubility at 2 h [11] was 78 µg/mL (≈ 179 µM) and the Activity (Cynomolgus monkey [12]) was “Non-Toxic”. The “Cp(f)” value [13] was 10.3 ng/mL, the “Cp(f)” value [14] was 86.46 ng/mL and the AUC(0-inf) [15] was 6370 ng·h/mL. For the same compound, the predicted hepatic clearance (CLH) [16] was 5 mL/min/kg, the AUC/dose [17] was 2123 kg·ng·h/mL/mg and the Ratio IC50 [18] was 162. For the same compound, the inhibition (Cynomolgus monkey [19]) was “Active”, the CLint scaled [20] was 7.2 mL/min/kg and the Ratio IC50 [21] was 664.
